Laboratory results reported in PubChem BioAssay.
Results filed as inconclusive are left out. Active and inactive are the calls of the source.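 Rule for the calls, unless noted: active = RAM network inhibition above 8.4% in each of two replicates, 3 SD over the compound average; inconclusive = above 8.4% inhibition in only one replicate; inactive = 8.4% inhibition or less in each replicate.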

Experiments:
[1] = OD615 S. cerevisiae growth inhibition, permissive medium, pilot counter-assay, permissive growth control for S. cerevisiae lifespan shortening project (AID 705;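 active = growth inhibition above 25% in both replicates, a cutoff set 3 SD above the mean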); settings: OD615, 24 h, at 10 µM, stronger effect = higher value
In short: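 System: Engineered DeaD yeast | Buffer or medium: SC raffinose/galactose permissive medium | Doses: 10 µM single dose, 0.25% DMSO | Times: 24 h exposure, 30 °C | Measured by: OD615 turbidity read | Read-out: Yeast growth inhibition indicated by reduced 24 h OD615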

[2] = Restrictive medium S. cerevisiae growth inhibition, OD615, pilot screen of yeast lifespan reduction project, restrictive growth control (AID 706;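 active = growth inhibition above a set limit, 3 SD over mean compound inhibition, in both replicates, cut at about 43% in these data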;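 note: modified DeaD lifespan yeast strain shifted to restrictive glucose medium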); settings: OD615, 48 h, at 10 µM, stronger effect = higher value
In short: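 Assay system: engineered S. cerevisiae DeaD strain; Buffer or medium: CSMM-D glucose medium; Dosing: 10 µM compound, 0.25% DMSO; Times: cell pre-growth 4 h, compound exposure 48 h, 30 °C; Detection: absorbance (optical density) measured at 615 nm.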

[3] = viability gain of MRP-1-high H69AR cells under doxorubicin, pilot screen, MRP-1 activator project, CellTiter-Glo, duplicate (AID 807;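 active = viability increase at or above a cutoff of the median across tested compounds plus 3 SD, cut at about 8.5% in these data, passing the limit was not always enough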;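 note: compound pretreatment 18-22 h then 72 h combined with doxorubicin; 0% = doxorubicin alone and 100% = vehicle without doxorubicin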); settings: H69AR viability with doxorubicin, CellTiter-Glo luminescence; at 10 µM; stronger effect = higher value
[4] = growth suppression of beta-catenin knockout HCT116, pilot screen, human colon tumor cells (AID 823;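 active = cell viability at or below a set limit in both duplicate runs, the limit being the all-compound median minus 4 SD, cut at about 23% in these data, passing the limit was not always enough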;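 note: 0% = wells killed by 20 µM Hyamine and 100% = untreated DMSO cell wells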); settings: CellTiter-Glo, 60 h, at 10 µM, stronger effect = lower value
[5] = growth suppression of PTEN-deleted HCT116, pilot screen, cell-based, HCT116 clonal line, CellTiter-Glo (AID 824;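 active = viability at or below 27.92% in each of two runs, the all-compound median minus 4 SD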;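 note: 0% = 20 µM Hyamine control and 100% = vehicle cell control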); settings: 60 h, at 10 µM, stronger effect = lower value
[6] = inhibitors of the yeast RAM network, pilot screen, dse1pr::URA3 reporter, 5-FOA selection (AID 869;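 active = inhibition over a set limit, the all-compound mean plus 3 SD, in both replicate runs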;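 note: 0% = DMSO wells with no growth and 100% = 10 µM 1-NA-PP1 with full growth; RAM network block rescues cells from 5-FOA so hits raise OD615 growth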); settings: S. cerevisiae dse1pr::URA3 5-FOA growth, OD615, 2 d, at 10 µM, stronger effect = higher value
[7] = RAM signaling pathway blockade in yeast – S. cerevisiae, Pdr1DBD-CYC8 efflux-inhibited sensitized strain, primary screen (AID 1298);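 note: 0% = DMSO untreated cells without growth and 100% = 10 µM 1-NA-PP1 full growth; higher means more yeast growth rescued from 5-FOA killing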; settings: S. cerevisiae cbk1-as DSE1-URA3 strain, 5-FOA growth OD615, 2 d; at 50 µM; stronger effect = higher value
[8] = Recombinant Mtb pantothenate synthetase (PanC) inhibitors, coupled enzyme, confirmatory (AID 375; call rule not given here); settings: coupled enzyme assay; measured here: coupling enzymes IC50 repeat trials unless noted
[9] = biological target: Pantothenate synthetase (Mycobacterium tuberculosis (strain ATCC 25618 / H37Rv)) (UniProt P9WIL5); assay: as above; settings: coupled enzyme assay; at 10 µM, stronger effect = higher value
Chain of Pantothenate synthetase (Mycobacterium tuberculosis (strain ATCC 25618 / H37Rv)) (P9WIL5 whole entry, looked up): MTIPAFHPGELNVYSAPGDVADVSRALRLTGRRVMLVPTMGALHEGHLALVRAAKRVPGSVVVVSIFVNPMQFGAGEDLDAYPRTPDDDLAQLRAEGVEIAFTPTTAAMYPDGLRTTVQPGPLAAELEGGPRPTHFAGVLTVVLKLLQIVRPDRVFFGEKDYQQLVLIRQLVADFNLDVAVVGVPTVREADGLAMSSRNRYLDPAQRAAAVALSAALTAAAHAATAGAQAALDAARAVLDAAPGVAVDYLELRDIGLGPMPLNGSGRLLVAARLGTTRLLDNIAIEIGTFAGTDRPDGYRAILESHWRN

For `Cn1c(O)c(C=NCCOc2ccc(Cl)cc2)c(=O)n(C)c1=O`, the growth inhibition [1] was 4% (inactive), the growth inhibition [2] was 0.245% (inactive) and the viability increase [3] was 2.29% (inactive). The viability [4] was 93.2% (inactive), the viability [5] was 93.7% (inactive) and the inhibition [6] was 1.06% (inactive). The RAM network inhibition [7] was 4.1% (inactive).

In the case of `COc1cc2c(cc1OC)C(C(=O)N1CCC3(CC1)OCCO3)C(c1ccccc1F)N(C)C2=O` (stereo not given), the growth inhibition [1] is reported as -3.76% (inactive), the growth inhibition [2] is reported as 12% (inactive) and the viability increase [3] is reported as -3.17% (inactive). For the same compound, the viability [5] was 84.3% (inactive), the inhibition [6] was 1.23% (inactive) and the RAM network inhibition [7] was 0.57% (inactive).

For `Cc1nc2ccc(Cl)cn2c1P(=S)(N1CCOCC1)N1CCOCC1`, the growth inhibition [1] was -10.4% (inactive), the growth inhibition [2] was 4.46% (inactive) and the viability increase [3] was -2.81% (inactive). For the same compound, the viability [4] was 99.8% (inactive), the inhibition [6] was 0.175% (inactive) and the RAM network inhibition [7] was 5.03% (inactive).

For `Cc1ccc(Cn2ccc(NC(=O)c3cc(-c4ccc(F)cc4)on3)n2)cc1`, the IC50 [8] was greater than 100 µM and the outcome [9] was “inactive”.

For `CCc1sc(C(=O)N2CCC3(CC2)OCCO3)cc1Br`, the growth inhibition [1] was -7.48% (inactive), the growth inhibition [2] was -12.2% (inactive) and the viability increase [3] was -2% (inactive). The viability [5] was 100% (inactive), the inhibition [6] was 0.935% (inactive) and the RAM network inhibition [7] was 1.59% (inactive).

For `O=C(Cc1ccc(Br)cc1)N1CCN(Cc2ccccc2)CC1`, the growth inhibition [1] was -2.42% (inactive), the growth inhibition [2] was -2.88% (inactive) and the viability increase [3] was -1.69% (inactive). The viability [5] was 72.7% (inactive), the inhibition [6] was 1.23% (inactive) and the RAM network inhibition [7] was 5.41% (inactive).

For `O=C(c1ccccc1)c1cn(CC(=O)N2CCCC2)c2ccccc12`, the growth inhibition [1] was -15.1% (inactive), the growth inhibition [2] was -16.4% (inactive) and the viability increase [3] was -1.14% (inactive). For the same compound, the viability [4] was 102% (inactive), the viability [5] was 92% (inactive) and the inhibition [6] was 3.23% (inactive). For the same compound, the RAM network inhibition [7] was 4.67% (inactive).

With `COCCOC(=O)C1=C(N)OC(C)=C(C(=O)OC)C12C(=O)Nc1ccccc12` (stereo not given) the growth inhibition [1] was -5.22% (inactive), the growth inhibition [2] was -5.97% (inactive) and the viability increase [3] was -4.28% (inactive). For the same compound, the viability [5] was 93% (inactive), the inhibition [6] was 2.54% (inactive) and the RAM network inhibition [7] was 3.95% (inactive).

For `C=Cn1ccnc1P(=S)(c1ccn(C)c1)c1nccn1C=C`, the growth inhibition [1] was -2.8% (inactive), the growth inhibition [2] was 18.6% (inactive) and the viability increase [3] was 0.29% (inactive). For the same compound, the viability [4] was 100% (inactive), the viability [5] was 99.2% (inactive) and the inhibition [6] was 0.94% (inactive). For the same compound, the RAM network inhibition [7] was 1.45% (inactive).

With `COc1ccc(C2C(C(=O)N3CCC4(CC3)OCCO4)c3cc(OC)c(OC)cc3C(=O)N2C)cc1` (stereo not given) the growth inhibition [1] was -15.2% (inactive), the growth inhibition [2] was -29% (inactive) and the viability increase [3] was -2.58% (inactive). For the same compound, the viability [4] was 98% (inactive), the viability [5] was 99.4% (inactive) and the inhibition [6] was 1.61% (inactive). The RAM network inhibition [7] was 0.93% (inactive).
